From ChEMBL document CHEMBL1149812, “Synthesis of N-aryl-5-amino-4-cyanopyrazole derivatives as potent xanthine oxidase inhibitors” (Eur J Med Chem, 2008) come the findings set out here.

Data set [1] relates to NCI-H460. In words: Growth inhibition of human NCI-H460 cells after 48 hrs. Format: functional. As to conditions: NCI-H460, 48 h. A digest of the protocol:
(§1)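 SRB protein-stain assay following the NCI screening protocol. Cells kept adherent in RPMI-1640 with 5% heat-inactivated FBS, 2 mM glutamine and 50 µg/mL gentamicin at 37 °C under 5% CO2. Seeded at 7.5 × 10^4 cells/mL (NCI-H460) or 1.5 × 10^5 cells/mL (MCF-7, SF-268). Exposed 48 h to five concentrations, top 150 µM, DMSO ≤0.25%. […] Mean ± SEM of 1–6 experiments in duplicate.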

Data set [2] has as its system SF-268. The data set is described as follows: Growth inhibition of human SF268 cells after 48 hrs. Format: functional. As to conditions: SF-268, 48 h. The procedure, abridged:
as §1

Data set [3] has as its target T1, Xanthine dehydrogenase/oxidase (Homo sapiens, UniProt P47989). In words: Inhibition of xanthine oxidase. The procedure, abridged: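 Enzyme preincubated 15 min at room temperature: xanthine oxidase 0.066 U/mL in 50 mM potassium dihydrogen phosphate pH 7.4 with compound in DMSO (1% final). Started with 100 µM xanthine plus 1 mM EDTA. Mean ± SEM of 3 experiments, each in triplicate.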

Data set [4] relates to MCF7. The data set is described as follows: Growth inhibition of human MCF7 cells after 48 hrs. Format: functional. As to conditions: MCF7, 48 h. The procedure, abridged: as §1
The target in data set [5] is T1, Xanthine dehydrogenase/oxidase. The data set is described as follows: Activity of xanthine oxidase assessed as change in absorbance per min at 0.1 uM in presence of xanthine. A digest of the protocol:
(§2)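 Kinetic runs: xanthine oxidase (0.066 U/mL) in 50 mM potassium dihydrogen phosphate pH 7.4 preincubated 15 min at room temperature with inhibitor in DMSO (1% final). Started with xanthine at 100, 75, 50 or 25 µM plus 1 mM EDTA. Uric acid formation read at 295 nm over 2 min as ΔA/min. Vmax and Km taken from Lineweaver–Burk plots.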

Data set [6] shares this target. The data set is described as follows: Activity of xanthine oxidase assessed as change in absorbance per min at 0.025 uM in presence of xanthine. The procedure, abridged:
as §2

Data set [7] has the same target. The data set is described as follows: Activity of xanthine oxidase assessed as change in absorbance per min at 40 uM in presence of xanthine. A digest of the protocol: as §2
The target is the same in data set [8]. In words: Activity of xanthine oxidase assessed as change in absorbance per min at 10 uM in presence of xanthine. A digest of the protocol: as §2
Data set [9] has the same target. The data set is described as follows: Inhibition of xanthine oxidase at 100 uM.

Bounds are passed on as bounds.

As a reminder, the GI50 is the concentration that inhibits growth by half. The IC50 is the concentration needed to halve the response being measured. As usually defined, the inhibition is the share of the control response that was lost under treatment.

T1 sequence (P47989 whole entry): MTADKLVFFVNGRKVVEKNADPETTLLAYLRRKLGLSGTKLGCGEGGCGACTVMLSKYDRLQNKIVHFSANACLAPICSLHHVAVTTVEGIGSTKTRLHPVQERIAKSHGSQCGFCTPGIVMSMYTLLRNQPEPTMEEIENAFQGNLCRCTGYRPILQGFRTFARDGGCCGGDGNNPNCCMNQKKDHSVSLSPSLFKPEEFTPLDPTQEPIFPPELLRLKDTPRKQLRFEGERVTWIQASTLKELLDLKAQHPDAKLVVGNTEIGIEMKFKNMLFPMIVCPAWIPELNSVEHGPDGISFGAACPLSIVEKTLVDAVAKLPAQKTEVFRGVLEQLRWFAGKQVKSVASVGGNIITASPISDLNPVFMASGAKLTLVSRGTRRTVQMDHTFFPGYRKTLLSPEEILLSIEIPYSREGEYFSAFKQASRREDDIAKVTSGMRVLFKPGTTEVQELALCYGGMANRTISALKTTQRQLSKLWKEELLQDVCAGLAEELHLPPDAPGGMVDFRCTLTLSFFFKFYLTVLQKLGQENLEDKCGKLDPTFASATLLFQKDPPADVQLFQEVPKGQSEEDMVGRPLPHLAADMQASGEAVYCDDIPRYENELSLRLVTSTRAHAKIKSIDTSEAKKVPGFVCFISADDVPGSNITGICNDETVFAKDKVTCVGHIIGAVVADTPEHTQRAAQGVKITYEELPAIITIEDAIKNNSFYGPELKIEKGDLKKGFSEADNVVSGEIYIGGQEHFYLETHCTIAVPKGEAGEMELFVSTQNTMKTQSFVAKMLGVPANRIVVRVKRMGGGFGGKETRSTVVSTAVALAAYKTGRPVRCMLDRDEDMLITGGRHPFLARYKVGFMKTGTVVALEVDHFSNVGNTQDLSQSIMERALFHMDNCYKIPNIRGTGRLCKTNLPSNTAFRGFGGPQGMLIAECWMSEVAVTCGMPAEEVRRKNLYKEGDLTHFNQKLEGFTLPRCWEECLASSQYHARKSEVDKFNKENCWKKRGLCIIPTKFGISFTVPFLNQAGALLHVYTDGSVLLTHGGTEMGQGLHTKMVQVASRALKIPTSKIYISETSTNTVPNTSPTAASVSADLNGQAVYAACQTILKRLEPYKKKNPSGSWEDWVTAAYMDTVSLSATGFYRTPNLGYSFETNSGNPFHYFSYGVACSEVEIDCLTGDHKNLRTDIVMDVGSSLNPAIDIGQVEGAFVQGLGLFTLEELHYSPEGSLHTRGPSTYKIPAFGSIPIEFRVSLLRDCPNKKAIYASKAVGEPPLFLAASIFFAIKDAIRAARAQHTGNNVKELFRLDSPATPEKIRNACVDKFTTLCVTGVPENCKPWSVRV

For `Cc1ccc(-n2ncc(C#N)c2N)cc1`, the GI50 in data set [1], in [2] and in data set [4] was greater than 150 µM each time. Also, the IC50 in data set [3] was greater than 100 µM.

As for `N#Cc1ccc(-n2ncc(C#N)c2N)cc1`, the GI50 in data set [1], in data set [2] and in [4] was greater than 150 µM in each case. In data set [3], the IC50 is greater than 100 µM.

With `COc1ccc(-n2ncc(C#N)c2N)cc1`, the GI50 in data set [1], in data set [2] and in data set [4] was greater than 150 µM in each case. In [3], the IC50 was greater than 100 µM.

In the case of `Nc1ncnc2c1cnn2-c1ccc(C(F)(F)F)cc1`, the IC50 in [3] came to 0.18 µM.

Take `COC(=O)CNC(=O)c1ccc(-n2ncc3c(N)ncnc32)cc1`: the 50% growth inhibitory concentration (GI50) in data set [1], in [2] and in data set [4] was greater than 150 µM in each case. For the same compound, the deltaA in data set [5] was determined as 0.13; in [6], 0.16. For the same compound, the IC50 in data set [3] was found to be 0.08 µM.

For `N#Cc1cnn(-c2ccc([N+](=O)[O-])cc2)c1N`, the GI50 turned out to be 128 µM in [1], 135 µM in data set [2] and 64 µM in [4]. Besides, the concentration for half-maximal inhibition (IC50) in [3] is greater than 100 µM.

Consider `N#Cc1cnn(-c2ccc(Cl)cc2)c1N`, for which the concentration for 50% growth inhibition (GI50) in [1], in data set [2] and in data set [4] was greater than 150 µM each time. The same compound registered a half-maximal inhibitory concentration (IC50) in data set [3] greater than 100 µM.

As to `COc1ccc(-n2ncc3c(N)ncnc32)cc1`, the GI50 in data set [1], in data set [2] and in [4] was greater than 150 µM each time. In addition, in data set [3], the half-maximal inhibitory concentration (IC50) stood at 19.6 µM.

`Nc1ncnc2c1cnn2-c1ccc(C(=O)O)cc1` had an IC50 in data set [3] of 81 µM.

For the compound `N#Cc1cnn(-c2ccc(C(F)(F)F)cc2)c1N`, the GI50 in data set [1], in [2] and in [4] was greater than 150 µM in each case. This compound also yielded an IC50 in [3] greater than 100 µM.

The compound `N#Cc1ccc(-n2ncc3c(N)ncnc32)cc1` came in with a 50% inhibitory concentration (IC50) in [3] of 0.4 µM.

With `Cc1ccc(-n2ncc3c(N)ncnc32)cc1`, in data set [3], the IC50 stood at 17.4 µM.

Regarding `N#Cc1cnn(-c2ccc(C(=O)O)cc2)c1N`, the deltaA in data set [7] turned out to be 0.08; in [8], 0.12. This compound also came in with an IC50 in data set [3] of 36.1 µM.

In the case of `CC(=O)OC[C@H]1O[C@@H](Nc2ncnc3c2cnn3-c2ccc(C(=O)O)cc2)[C@H](OC(C)=O)[C@@H](OC(C)=O)[C@@H]1OC(C)=O`, the GI50 in data set [1], in data set [2] and in data set [4] was greater than 150 µM each time. Besides, in data set [3], the IC50 worked out at 18.4 µM.

Turning to `Nc1ncnc2c1cnn2-c1ccc([N+](=O)[O-])cc1`, in data set [3], the half-inhibitory concentration (IC50) was 2.2 µM.

In the case of `COC(=O)CNC(=O)c1ccc(-n2ncc(C#N)c2N)cc1`, the GI50 in data set [1], in data set [2] and in data set [4] was greater than 150 µM in each case. In addition, the deltaA in [7] turned out to be 0.09; in data set [8], 0.23. Also, half-maximal inhibition in [3] (IC50) required 37.9 µM.

`CC(=O)OC[C@H]1O[C@@H](Nc2c(C#N)cnn2-c2ccc(C(=O)O)cc2)[C@H](OC(C)=O)[C@@H](OC(C)=O)[C@@H]1OC(C)=O` came in with an IC50 in data set [3] greater than 100 µM.

In the case of `Oc1ncnc2[nH]ncc12` [ALLOPURINOL], in data set [9], the inhibition at 100 µM stood at 96.3%.

In the case of `COc1cccc2c1C(=O)c1c(O)c3c(c(O)c1C2=O)C[C@@](O)(C(=O)CO)C[C@@H]3O[C@H]1C[C@H](N)[C@H](O)[C@H](C)O1` [DOXORUBICIN], the GI50 in data set [1] was 0.094 µM; in data set [2] it was 0.093 µM; in [4], 0.0428 µM.
